In ChEMBL document CHEMBL1156975, “Discovery and SAR of potent, orally available 2,8-diaryl-quinoxalines as a new class of JAK2 inhibitors” (Bioorg Med Chem Lett, 2010):

Target: T1, Tyrosine-protein kinase JAK3 (Homo sapiens, UniProt P52333)
T1 sequence (P52333 whole entry): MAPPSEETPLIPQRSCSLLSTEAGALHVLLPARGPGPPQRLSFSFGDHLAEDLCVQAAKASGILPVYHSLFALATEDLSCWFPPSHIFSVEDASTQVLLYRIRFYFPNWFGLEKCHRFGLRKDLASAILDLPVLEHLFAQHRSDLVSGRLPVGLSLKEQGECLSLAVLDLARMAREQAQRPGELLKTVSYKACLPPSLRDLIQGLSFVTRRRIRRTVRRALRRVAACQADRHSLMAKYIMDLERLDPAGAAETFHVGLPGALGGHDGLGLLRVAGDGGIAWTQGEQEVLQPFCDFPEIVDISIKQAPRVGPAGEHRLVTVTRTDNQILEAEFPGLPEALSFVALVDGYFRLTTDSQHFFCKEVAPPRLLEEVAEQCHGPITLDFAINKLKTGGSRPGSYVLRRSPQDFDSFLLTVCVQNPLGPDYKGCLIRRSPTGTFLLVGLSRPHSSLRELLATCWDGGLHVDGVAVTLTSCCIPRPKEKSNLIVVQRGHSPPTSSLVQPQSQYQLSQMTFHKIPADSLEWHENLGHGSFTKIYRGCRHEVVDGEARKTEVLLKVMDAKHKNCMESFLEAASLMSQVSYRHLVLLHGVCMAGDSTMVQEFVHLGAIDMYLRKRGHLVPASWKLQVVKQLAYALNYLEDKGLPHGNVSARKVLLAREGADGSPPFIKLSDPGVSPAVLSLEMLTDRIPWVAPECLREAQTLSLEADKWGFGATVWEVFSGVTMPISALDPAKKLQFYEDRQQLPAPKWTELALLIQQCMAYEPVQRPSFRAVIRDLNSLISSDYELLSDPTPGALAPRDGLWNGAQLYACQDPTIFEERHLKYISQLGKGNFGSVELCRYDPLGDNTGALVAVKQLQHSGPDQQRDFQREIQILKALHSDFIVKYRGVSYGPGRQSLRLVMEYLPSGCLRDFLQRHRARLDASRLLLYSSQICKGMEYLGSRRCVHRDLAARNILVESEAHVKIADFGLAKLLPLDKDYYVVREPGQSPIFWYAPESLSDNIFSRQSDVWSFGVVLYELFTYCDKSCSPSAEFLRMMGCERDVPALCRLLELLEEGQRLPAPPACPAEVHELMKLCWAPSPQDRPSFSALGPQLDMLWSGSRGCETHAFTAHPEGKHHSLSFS
Conditions: not given

| IC50 [nM] | SMILES |
| --- | --- |
| > 10000 | COc1cc(-c2cnc3cc(C)cc(-c4ccc(CC(=O)N5CCS(=O)(=O)CC5)cc4)c3n2)cc(OC)c1OC |
| 232 | Cc1cc(-c2cnc3cccc(-c4ccc(CN5CCS(=O)(=O)CC5)cc4)c3n2)ccc1C(=O)N1CCN(C)CC1 |
| 9900 | COc1cc(-c2cnc3cccc(-c4ccc(CN5CCOCC5)cc4F)c3n2)cc(OC)c1OC |
| > 10000 | COc1cc(-c2cnc3cccc(-c4ccc(CN5CCOCC5)cc4)c3n2)cc(OC)c1OC |
| 2700 | COc1cc(-c2cnc3cccc(-c4ccc(CN5CCOCC5)cc4C)c3n2)cc(OC)c1OC |

Target: Tyrosine-protein kinase JAK2 (Homo sapiens, UniProt O60674)
Conditions: not given

Chain of Tyrosine-protein kinase JAK2 (O60674 whole entry): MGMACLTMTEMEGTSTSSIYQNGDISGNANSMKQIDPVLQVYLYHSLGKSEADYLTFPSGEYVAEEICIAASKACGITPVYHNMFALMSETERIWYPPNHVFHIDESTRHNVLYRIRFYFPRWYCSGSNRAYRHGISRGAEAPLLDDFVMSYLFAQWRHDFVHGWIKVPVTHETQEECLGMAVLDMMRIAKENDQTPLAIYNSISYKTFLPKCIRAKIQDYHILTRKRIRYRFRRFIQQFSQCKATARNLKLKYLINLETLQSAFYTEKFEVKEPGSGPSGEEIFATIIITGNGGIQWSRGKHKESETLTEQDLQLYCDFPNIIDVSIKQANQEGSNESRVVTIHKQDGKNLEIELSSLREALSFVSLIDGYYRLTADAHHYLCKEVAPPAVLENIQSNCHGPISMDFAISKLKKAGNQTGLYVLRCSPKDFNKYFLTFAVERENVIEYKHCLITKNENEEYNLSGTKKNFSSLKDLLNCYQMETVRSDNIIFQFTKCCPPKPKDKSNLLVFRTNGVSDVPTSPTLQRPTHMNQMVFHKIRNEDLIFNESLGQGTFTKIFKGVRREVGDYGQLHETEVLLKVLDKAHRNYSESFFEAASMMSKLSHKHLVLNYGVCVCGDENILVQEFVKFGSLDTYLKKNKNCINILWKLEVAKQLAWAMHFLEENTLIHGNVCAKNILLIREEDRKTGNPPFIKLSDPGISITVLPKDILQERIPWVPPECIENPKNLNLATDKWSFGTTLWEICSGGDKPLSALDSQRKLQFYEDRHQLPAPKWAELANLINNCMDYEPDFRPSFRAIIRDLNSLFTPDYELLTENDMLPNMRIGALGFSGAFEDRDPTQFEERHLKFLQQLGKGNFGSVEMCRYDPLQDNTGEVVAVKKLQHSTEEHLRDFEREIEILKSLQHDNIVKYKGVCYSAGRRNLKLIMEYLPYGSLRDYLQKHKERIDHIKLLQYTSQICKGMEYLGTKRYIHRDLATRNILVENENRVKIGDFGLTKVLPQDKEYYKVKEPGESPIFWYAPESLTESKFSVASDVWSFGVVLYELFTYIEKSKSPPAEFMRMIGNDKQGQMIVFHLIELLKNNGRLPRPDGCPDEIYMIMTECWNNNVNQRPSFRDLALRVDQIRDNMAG

| IC50 [nM] | SMILES |
| --- | --- |
| 4200 | COc1cc(-c2cnc3cc(C)cc(-c4ccc(CC(=O)N5CCS(=O)(=O)CC5)cc4)c3n2)cc(OC)c1OC |
| 7.1 | Cc1cc(-c2cnc3cccc(-c4ccc(CN5CCS(=O)(=O)CC5)cc4)c3n2)ccc1C(=O)N1CCN(C)CC1 |
| 685 | COc1cc(-c2cnc3cccc(-c4ccc(CN5CCOCC5)cc4C)c3n2)cc(OC)c1OC |

System: not listed separately
Assay: Growth inhibition of human SET2 cells expressing JAK2V617F mutant after 72 hrs by colorimetric WST1 assay
Assay type: functional
Conditions: SET-2, 72 h
In short: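 Megakaryoblastic SET-2 cells were grown in RPMI with 10% FCS, 2 mM L-glutamine and 1% penicillin/streptomycin. Cells were exposed to an 8-point compound concentration range for 72 h. Proliferation was read by WST-1 colorimetric viability, relative to DMSO vehicle controls.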

| SMILES | GI50 [nM] |
| --- | --- |
| Cc1cc(-c2cnc3cccc(-c4ccc(CN5CCS(=O)(=O)CC5)cc4)c3n2)ccc1C(=O)N1CCN(C)CC1 | 96 |

Target: Non-receptor tyrosine-protein kinase TYK2 (Homo sapiens, UniProt P29597)
Assay: Inhibition of recombinant GST tagged TYK2 protein after 60 mins using FITC-Ahx-KKSRGDYMTMQIG-NH2 substrate
Conditions: not given

Chain of Non-receptor tyrosine-protein kinase TYK2 (P29597 whole entry): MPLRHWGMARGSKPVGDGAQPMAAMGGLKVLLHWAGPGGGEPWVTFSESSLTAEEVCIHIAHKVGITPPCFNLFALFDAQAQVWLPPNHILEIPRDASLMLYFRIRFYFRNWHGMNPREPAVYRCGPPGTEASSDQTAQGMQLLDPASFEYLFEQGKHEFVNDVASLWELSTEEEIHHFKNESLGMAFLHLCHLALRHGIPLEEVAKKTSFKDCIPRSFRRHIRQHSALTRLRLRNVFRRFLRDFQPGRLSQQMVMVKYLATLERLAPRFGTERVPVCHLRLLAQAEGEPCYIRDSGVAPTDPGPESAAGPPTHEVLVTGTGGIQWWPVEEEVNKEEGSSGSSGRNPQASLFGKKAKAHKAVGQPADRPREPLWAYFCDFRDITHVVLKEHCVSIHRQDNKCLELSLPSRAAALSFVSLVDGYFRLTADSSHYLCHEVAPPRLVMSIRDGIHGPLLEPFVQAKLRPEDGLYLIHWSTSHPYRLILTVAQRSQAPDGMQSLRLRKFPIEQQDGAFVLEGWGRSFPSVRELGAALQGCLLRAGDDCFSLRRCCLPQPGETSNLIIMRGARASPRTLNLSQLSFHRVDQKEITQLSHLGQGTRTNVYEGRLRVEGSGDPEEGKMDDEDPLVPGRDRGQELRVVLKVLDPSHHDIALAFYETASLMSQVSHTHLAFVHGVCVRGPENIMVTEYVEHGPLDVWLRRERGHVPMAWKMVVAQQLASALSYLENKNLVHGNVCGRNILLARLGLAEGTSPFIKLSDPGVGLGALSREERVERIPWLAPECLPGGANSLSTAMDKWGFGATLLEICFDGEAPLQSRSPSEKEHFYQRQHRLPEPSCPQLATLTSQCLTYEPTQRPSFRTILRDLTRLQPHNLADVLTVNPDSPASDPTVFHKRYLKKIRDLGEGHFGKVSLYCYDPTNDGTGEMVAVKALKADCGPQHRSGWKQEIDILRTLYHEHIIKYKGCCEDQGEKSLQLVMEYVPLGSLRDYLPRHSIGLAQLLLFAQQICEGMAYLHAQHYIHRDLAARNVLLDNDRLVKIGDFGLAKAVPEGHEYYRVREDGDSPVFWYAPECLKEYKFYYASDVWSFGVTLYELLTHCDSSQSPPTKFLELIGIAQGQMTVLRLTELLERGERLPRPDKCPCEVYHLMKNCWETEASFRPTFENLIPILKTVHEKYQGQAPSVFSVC

| IC50 [nM] | SMILES |
| --- | --- |
| > 10000 | COc1cc(-c2cnc3cc(C)cc(-c4ccc(CC(=O)N5CCS(=O)(=O)CC5)cc4)c3n2)cc(OC)c1OC |
| 9300 | COc1cc(-c2cnc3cccc(-c4ccc(CN5CCOCC5)cc4F)c3n2)cc(OC)c1OC |
| > 10000 | COc1cc(-c2cnc3cccc(-c4ccc(CN5CCOCC5)cc4)c3n2)cc(OC)c1OC |
| 4200 | COc1cc(-c2cnc3cccc(-c4ccc(CN5CCOCC5)cc4C)c3n2)cc(OC)c1OC |

System: not listed separately
Assay: Dissociation constant, pKa of the compound
Assay type: physicochemical
Conditions: not given

| pKa | SMILES |
| --- | --- |
| 3.9 | Cc1cc(-c2cnc3cccc(-c4ccc(CN5CCS(=O)(=O)CC5)cc4)c3n2)ccc1C(=O)N1CCN(C)CC1 |

System: not listed separately
Assay: Partition coefficient, log P of the compound
Assay type: physicochemical
Conditions: octanol/water

| logP | SMILES |
| --- | --- |
| 2.8 | Cc1cc(-c2cnc3cccc(-c4ccc(CN5CCS(=O)(=O)CC5)cc4)c3n2)ccc1C(=O)N1CCN(C)CC1 |

Target: Tyrosine-protein kinase JAK1 (Homo sapiens, UniProt P23458)
Assay: Inhibition of recombinant GST tagged JAK1 protein after 60 mins using FITC-Ahx-KKSRGDYMTMQIG-NH2 substrate
Conditions: not given

Chain of Tyrosine-protein kinase JAK1 (P23458 whole entry): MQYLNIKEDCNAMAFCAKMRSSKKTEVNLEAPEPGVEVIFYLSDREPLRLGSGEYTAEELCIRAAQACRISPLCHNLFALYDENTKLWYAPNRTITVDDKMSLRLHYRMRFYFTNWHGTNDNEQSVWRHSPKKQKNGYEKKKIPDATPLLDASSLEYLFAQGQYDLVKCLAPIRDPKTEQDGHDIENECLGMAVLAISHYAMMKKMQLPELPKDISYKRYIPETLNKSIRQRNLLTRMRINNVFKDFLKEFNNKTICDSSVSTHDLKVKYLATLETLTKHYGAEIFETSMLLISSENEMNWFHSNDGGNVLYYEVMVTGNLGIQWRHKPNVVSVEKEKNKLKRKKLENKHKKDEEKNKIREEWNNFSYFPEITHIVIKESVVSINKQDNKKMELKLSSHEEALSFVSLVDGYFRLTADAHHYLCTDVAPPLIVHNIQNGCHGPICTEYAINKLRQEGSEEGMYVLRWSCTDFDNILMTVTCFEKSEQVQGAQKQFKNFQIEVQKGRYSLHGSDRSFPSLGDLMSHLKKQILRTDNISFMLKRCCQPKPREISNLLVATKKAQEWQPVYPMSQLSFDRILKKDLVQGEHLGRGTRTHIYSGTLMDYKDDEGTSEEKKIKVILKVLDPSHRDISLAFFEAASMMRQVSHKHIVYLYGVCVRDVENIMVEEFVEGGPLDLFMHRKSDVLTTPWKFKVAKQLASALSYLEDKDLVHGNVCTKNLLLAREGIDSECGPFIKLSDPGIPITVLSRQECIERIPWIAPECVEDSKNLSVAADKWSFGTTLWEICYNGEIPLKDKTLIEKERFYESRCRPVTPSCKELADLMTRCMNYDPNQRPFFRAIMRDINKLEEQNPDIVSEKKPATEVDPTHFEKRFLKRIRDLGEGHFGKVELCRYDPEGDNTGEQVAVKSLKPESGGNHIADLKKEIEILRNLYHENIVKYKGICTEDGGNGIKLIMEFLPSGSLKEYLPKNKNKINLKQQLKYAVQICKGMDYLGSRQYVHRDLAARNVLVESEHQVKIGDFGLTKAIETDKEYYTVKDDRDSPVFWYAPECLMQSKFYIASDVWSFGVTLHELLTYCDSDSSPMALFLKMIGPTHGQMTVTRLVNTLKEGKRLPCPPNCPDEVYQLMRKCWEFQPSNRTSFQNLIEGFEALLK

| IC50 [nM] | SMILES |
| --- | --- |
| > 10000 | COc1cc(-c2cnc3cc(C)cc(-c4ccc(CC(=O)N5CCS(=O)(=O)CC5)cc4)c3n2)cc(OC)c1OC |
| 89 | Cc1cc(-c2cnc3cccc(-c4ccc(CN5CCS(=O)(=O)CC5)cc4)c3n2)ccc1C(=O)N1CCN(C)CC1 |
| 4700 | COc1cc(-c2cnc3cccc(-c4ccc(CN5CCOCC5)cc4F)c3n2)cc(OC)c1OC |
| 1500 | COc1cc(-c2cnc3cccc(-c4ccc(CN5CCOCC5)cc4)c3n2)cc(OC)c1OC |
| 1200 | COc1cc(-c2cnc3cccc(-c4ccc(CN5CCOCC5)cc4C)c3n2)cc(OC)c1OC |
